This is an account of results in ChEMBL document CHEMBL1817556, “Substituted lactam and cyclic azahemiacetals modulate Pseudomonas aeruginosa quorum sensing” (Bioorg Med Chem, 2011).

In test [1] the target is T1, Acyl-homoserine-lactone synthase (Pseudomonas aeruginosa (strain ATCC 15692 / PAO1 / 1C / PRS 101 / LMG12228)) (UniProt P33883).
T1 sequence (whole entry): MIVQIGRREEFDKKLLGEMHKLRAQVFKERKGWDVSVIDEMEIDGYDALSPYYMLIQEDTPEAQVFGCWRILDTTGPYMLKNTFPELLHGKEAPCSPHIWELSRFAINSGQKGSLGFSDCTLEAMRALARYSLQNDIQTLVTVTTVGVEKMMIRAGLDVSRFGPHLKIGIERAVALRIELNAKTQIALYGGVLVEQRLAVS
As to the kind of experiment: Modulation of Pseudomonas aeruginosa lacZ-fused lasI expressed in Escherichia coli DH5alpha co-expressing pBAD-lasR assessed as 3-oxo-C12-AHL-induced effect at 0.17 mM after 3 hrs by beta-galactosidase assay relative to control. In outline:
(§1)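 E. coli DH5α carrying pSC11 (PlasI-lacZ translational fusion) and pJN105L (PBAD-lasR) was grown overnight in LB with ampicillin (100 μg/ml) and gentamicin (15 μg/ml), then diluted to OD600 0.150. Arabinose (0.2% w/v), 3-oxo-C12-AHL (2 μM) and test compound or DMSO were added. Cultures were shaken 3 h at 37 °C. β-Galactosidase activity was read in Miller units and expressed as % of the solvent sample. Triplicates per biological replicate, repeated at least twice; paired two-tailed t-test.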

The target of test [2] is T1, Acyl-homoserine-lactone synthase (Pseudomonas aeruginosa (strain ATCC 15692 / PAO1 / 1C / PRS 101 / LMG12228)). Briefly: Modulation of Pseudomonas aeruginosa lacZ-fused lasI expressed in Escherichia coli DH5alpha co-expressing pBAD-lasR assessed as 3-oxo-C12-AHL-induced effect at 0.33 mM after 3 hrs by beta-galactosidase assay relative to control. The gist of the method: as §1

Test [3] has the same target. Briefly: Modulation of Pseudomonas aeruginosa lacZ-fused lasI expressed in Escherichia coli DH5alpha co-expressing pBAD-lasR assessed as 3-oxo-C12-AHL-induced effect at 0.50 mM after 3 hrs by beta-galactosidase assay relative to control. The gist of the method:
as §1

Test [4] has the same target. Briefly: Modulation of Pseudomonas aeruginosa lacZ-fused lasI expressed in Escherichia coli DH5alpha co-expressing pBAD-lasR assessed as 3-oxo-C12-AHL-induced effect at 0.67 mM after 3 hrs by beta-galactosidase assay relative to control. In outline:
as §1

For test [5], the target named is 3-(3-hydroxydecanoyloxy)decanoate synthase (Pseudomonas aeruginosa (strain ATCC 15692 / PAO1 / 1C / PRS 101 / LMG12228)) (UniProt Q51559). As to the kind of experiment: Modulation of Pseudomonas aeruginosa lacZ-fused rhlA expressed in Escherichia coli DH5alpha co-expressing Ptac-rhlR assessed as C4-AHL-induced effect at 0.17 mM after 4 hrs by beta-galactosidase assay relative to control. The gist of the method: (§2)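 rhl reporter: E. coli DH5α carrying pECP61.5 (Ptac-rhlR, PrhlA-lacZ) was grown overnight in LB with ampicillin (100 μg/ml) only, then diluted to OD600 0.150. It was induced with 1 mM IPTG, and 2 μM C4-HSL plus compound or DMSO were added at OD600 1.0. Cultures were shaken 4 h at 37 °C. β-Galactosidase activity was read in Miller units as % of the solvent sample. Triplicates per biological replicate, at least two repeats; paired two-tailed t-test.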

For test [6] the target is unchanged. As to the kind of experiment: Modulation of Pseudomonas aeruginosa lacZ-fused rhlA expressed in Escherichia coli DH5alpha co-expressing Ptac-rhlR assessed as C4-AHL-induced effect at 0.33 mM after 4 hrs by beta-galactosidase assay relative to control. The gist of the method:
as §2

Test [7] shares this target. Briefly: Modulation of Pseudomonas aeruginosa lacZ-fused rhlA expressed in Escherichia coli DH5alpha co-expressing Ptac-rhlR assessed as C4-AHL-induced effect at 0.50 mM after 4 hrs by beta-galactosidase assay relative to control. The gist of the method:
as §2

Test [8] shares this target. As to the kind of experiment: Modulation of Pseudomonas aeruginosa lacZ-fused rhlA expressed in Escherichia coli DH5alpha co-expressing Ptac-rhlR assessed as C4-AHL-induced effect at 0.67 mM after 4 hrs by beta-galactosidase assay relative to control. In outline:
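E. coli DH5α carrying pECP61.5 (Ptac-rhlR, PrhlA-lacZ), grown overnight in LB with ampicillin 100 μg/ml and diluted to OD600 0.150. At OD600 1.0, 1 mM IPTG, 2 μM C4-HSL and compound or DMSO were added. Cultures were shaken 4 h at 37 °C, then β-galactosidase was read in Miller units. Activity is % of solvent sample, from triplicates per biological replicate, with at least two repeats.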

Test [9] shares this target. Briefly: Modulation of Pseudomonas aeruginosa lacZ-fused rhlA expressed in Escherichia coli DH5alpha co-expressing Ptac-rhlR at 0.002 mM after 4 hrs by beta-galactosidase assay relative to control. In outline:
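E. coli DH5α carrying pECP61.5 (Ptac-rhlR plus PrhlA-lacZ) was grown overnight in LB with ampicillin 100 μg/ml and diluted to OD600 0.150. It was induced with 1 mM IPTG, and 2 μM C4-HSL plus compound or DMSO were added at OD600 1.0. Cultures were shaken 4 h at 37°C and β-galactosidase read in Miller units. Activity is % of solvent control, triplicates, ≥2 biological repeats, paired two-tailed t-test.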

Regarding `CCCCCCCCCCCCSC[C@@H]1CCC(=O)N1`, the Activity in [1] was 52%; in test [2] it was 32%; in [3] it was 18%; in test [4], 11%; in [5], 103%; in [6] it was 106%. In addition, the Activity is 109% in [7] and 106% in [8].
As for `CCCC(=O)N[C@H]1CCOC1=O`, the Activity in [9] is 100%.
